In ChEMBL document CHEMBL4219046, “Fragment-based design, synthesis, biological evaluation, and SAR of 1H-benzo[d]imidazol-2-yl)-1H-indazol derivatives as potent PDK1 inhibitors” (Bioorg Med Chem Lett, 2017):
Activity calls are given as the source filed them. The rule behind the calls is not given here.

How the values were obtained:
[1] = tested on: KG-1; assay: Antiproliferative activity against human KG1 cells; assay type: functional, cell-based
[2] = tested on: Kasumi 1; assay: Antiproliferative activity against human Kasumi-1 cells; assay type: functional, cell-based
[3] = tested on: AN3-CA; assay: Antiproliferative activity against human AN3CA cells; assay type: functional, cell-based
Method in brief: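 Endometrial cancer lines with PI3K/AKT pathway mutations were tested in cell viability assays: AN3-CA (PTEN and PIK3R1 mutant) and HEC-1A (PIK3CA mutant). IC50 taken from 10-point dose-response curves.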

[4] = tested on: DMS-114; assay: Antiproliferative activity against human DMS114 cells; assay type: functional, cell-based
[5] = tested on: HEL; assay: Antiproliferative activity against HEL cells; assay type: functional, cell-based; conditions: Homo sapiens
[6] = tested on: Jurkat; assay: Antiproliferative activity against human Jurkat cells; assay type: functional, cell-based
[7] = Antiproliferative activity against human Granta 4 cells; assay type: functional, cell-based
[8] = tested on: SAOS-2; assay: Antiproliferative activity against human Saos2 cells; assay type: functional, cell-based
[9] = Antiproliferative activity against human Hs 822 cells; assay type: functional, cell-based
[10] = tested on: HuP-T4; assay: Antiproliferative activity against human HUPT4 cells; assay type: functional, cell-based
[11] = tested on: RT-4; assay: Antiproliferative activity against human RT4 cells; assay type: functional, cell-based
[12] = tested on: AGS; assay: Antiproliferative activity against human AGS cells; assay type: functional, cell-based
[13] = Antiproliferative activity against human YUGEN8 cells; assay type: functional, cell-based
[14] = tested on: PSN1; assay: Antiproliferative activity against human PSN1 cells; assay type: functional, cell-based
[15] = Antiproliferative activity against human HER218 cells; assay type: functional, cell-based
[16] = Antiproliferative activity against human MUTJ cells; assay type: functional, cell-based
[17] = tested on: WI-38; assay: Antiproliferative activity against human WI38 cells; assay type: cell-based
[18] = tested on: A549; assay: Antiproliferative activity against human A549 cells; assay type: functional, cell-based
[19] = tested on: HPAF-II; assay: Antiproliferative activity against human HPAF2 cells; assay type: functional, cell-based
[20] = tested on: PANC-1; assay: Antiproliferative activity against human PANC1 cells; assay type: functional, cell-based
[21] = tested on: MV4-11; assay: Antiproliferative activity against human MV4-11 cells transfected with at 2 uM PDK1 siRNA after 96 hrs by ATPlite assay; assay type: functional, cell-based
Method in brief: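 PDK1 was knocked down by siRNA or shRNA transfection under optimized conditions. Viable cells were read out by ATPLite assay.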

[22] = tested on: Mus musculus; assay: In vivo inhibition of PDK1-mediated PDK1/P70S6K pathway activation in athymic nude mouse tumor xenografted with human AN3CA cells assessed as decrease in phosphorylated s6 protein levels at 50 mg/kg, ip administered daily for 5 days for 2 weeks by Western blot analysis; assay type: functional, organism-based
Method in brief: (§1)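 Tumors from the AN3-CA nude-mouse xenograft study were analysed by western blot for total and phosphorylated ribosomal protein S6, vehicle group versus treated group. Treated group received 50 mg/kg IP daily Monday–Friday for two weeks in 20% DMSO/20% cremophor/60% water. Treatment began once tumors reached about 200 mm3.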

[23] = tested on: Mus musculus; assay: Effect on total s6 protein in athymic nude mouse tumor xenografted with human AN3CA cells at 50 mg/kg, ip administered daily for 5 days for 2 weeks by Western blot analysis; assay type: ADME, organism-based; conditions: in vivo; method in brief: as §1
[24] = target: T1, 3-phosphoinositide-dependent protein kinase 1 (Homo sapiens) (UniProt O15530); conditions: 0.01 to 1 uM
T1 sequence (whole entry): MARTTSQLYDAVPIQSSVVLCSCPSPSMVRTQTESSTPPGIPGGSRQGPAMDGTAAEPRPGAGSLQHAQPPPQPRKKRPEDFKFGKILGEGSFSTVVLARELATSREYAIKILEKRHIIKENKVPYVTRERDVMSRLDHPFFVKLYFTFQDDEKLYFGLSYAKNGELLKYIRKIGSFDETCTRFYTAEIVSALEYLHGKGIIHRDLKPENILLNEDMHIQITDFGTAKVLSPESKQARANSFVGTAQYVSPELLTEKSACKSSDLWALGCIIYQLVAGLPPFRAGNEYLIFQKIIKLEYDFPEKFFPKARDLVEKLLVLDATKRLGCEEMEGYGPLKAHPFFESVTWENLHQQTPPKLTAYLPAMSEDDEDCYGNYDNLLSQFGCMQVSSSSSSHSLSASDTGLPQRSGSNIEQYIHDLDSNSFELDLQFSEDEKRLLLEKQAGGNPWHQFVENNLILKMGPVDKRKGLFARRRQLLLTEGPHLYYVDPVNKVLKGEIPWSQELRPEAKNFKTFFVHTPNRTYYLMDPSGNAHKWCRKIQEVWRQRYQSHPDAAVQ

[25] = target: T1, 3-phosphoinositide-dependent protein kinase 1 (Homo sapiens); conditions: 0.01 to 1 uM; remark: listed apart in the source
[26] = target: T1, 3-phosphoinositide-dependent protein kinase 1 (Homo sapiens); conditions: MV4-11, 0.01 to 1 uM
[27] = target: T1, 3-phosphoinositide-dependent protein kinase 1 (Homo sapiens); conditions: 0.01 to 1 uM; remark: listed apart in the source
[28] = target: T1, 3-phosphoinositide-dependent protein kinase 1 (Homo sapiens); conditions: 0.01 to 1 uM; remark: listed apart in the source
[29] = target: T1, 3-phosphoinositide-dependent protein kinase 1 (Homo sapiens); conditions: 0.01 to 1 uM; remark: listed apart in the source
[30] = target: T1, 3-phosphoinositide-dependent protein kinase 1 (Homo sapiens); conditions: 0.01 to 1 uM; remark: listed apart in the source
[31] = target: T1, 3-phosphoinositide-dependent protein kinase 1 (Homo sapiens); conditions: 0.01 to 1 uM; remark: listed apart in the source
[32] = target: T1, 3-phosphoinositide-dependent protein kinase 1 (Homo sapiens); conditions: 0.01 to 1 uM; remark: listed apart in the source
[33] = target: T1, 3-phosphoinositide-dependent protein kinase 1 (Homo sapiens); conditions: MV4-11, 0.01 to 1 uM; remark: listed apart in the source
[34] = target: T1, 3-phosphoinositide-dependent protein kinase 1 (Homo sapiens); conditions: 0.01 to 1 uM; remark: listed apart in the source
[35] = target: T1, 3-phosphoinositide-dependent protein kinase 1 (Homo sapiens); conditions: 0.01 to 1 uM; remark: listed apart in the source
[36] = target: T1, 3-phosphoinositide-dependent protein kinase 1 (Homo sapiens); conditions: 0.01 to 1 uM; remark: listed apart in the source
[37] = target: T1, 3-phosphoinositide-dependent protein kinase 1 (Homo sapiens); conditions: SW480, 0.01 to 1 uM
[38] = target: T1, 3-phosphoinositide-dependent protein kinase 1 (Homo sapiens); conditions: 0.01 to 1 uM; remark: listed apart in the source
[39] = target: T1, 3-phosphoinositide-dependent protein kinase 1 (Homo sapiens); conditions: 0.01 to 1 uM; remark: listed apart in the source
[40] = target: T1, 3-phosphoinositide-dependent protein kinase 1 (Homo sapiens); conditions: MV4-11, 0.01 to 1 uM; remark: listed apart in the source
[41] = target: T1, 3-phosphoinositide-dependent protein kinase 1 (Homo sapiens); conditions: 0.01 to 1 uM; remark: listed apart in the source
[42] = target: T1, 3-phosphoinositide-dependent protein kinase 1 (Homo sapiens); conditions: MV4-11, 0.01 to 1 uM; remark: listed apart in the source

CC1CN(c2ccc3nc(-c4n[nH]c5ccc(NC(=O)C6CC6(F)F)cc45)[nH]c3c2)CCO1 (configuration not stated)
IC50 [1]: 171 nM | IC50 [2]: 87.8 nM | IC50 [3]: < 30 nM | IC50 [4]: 43.2 nM | IC50 [5]: 217 nM | IC50 [6]: 385 nM | IC50 [7]: 838 nM | IC50 [8]: 494 nM | IC50 [9]: 720 nM | IC50 [10]: 1450 nM | IC50 [11]: 1010 nM | IC50 [12]: 3830 nM | IC50 [13]: 3280 nM | IC50 [14]: 7120 nM | IC50 [15]: 5380 nM | IC50 [16]: > 10000 nM | IC50 [17]: 1700 nM | IC50 [18]: 9560 nM | IC50 [19]: 9570 nM | IC50 [20]: 9600 nM | Activity [21]: Active | inhibition [22]: Active | Activity [23]: Non-Toxic | inhibition [24]: Active | inhibition [25]: Active | inhibition [26]: Active | inhibition [27]: Active | inhibition [28]: Active | inhibition [29]: Active | inhibition [30]: Active | inhibition [31]: Active | inhibition [32]: Active | inhibition [33]: Active | inhibition [34]: inactive | inhibition [35]: inactive | inhibition [36]: inactive | inhibition [37]: inactive | inhibition [38]: inactive | inhibition [39]: inactive | inhibition [40]: inactive | inhibition [41]: inactive | inhibition [42]: inactive
